{"source": "ChEMBL document CHEMBL4725347", "about": "“Discovery of a Monoiodo Aza-BODIPY Near-Infrared Photosensitizer: in vitro and in vivo Evaluation for Photodynamic Therapy” (J Med Chem, 2020)", "key": {"[1]": {"assay": "Dark toxicity in human MCF7 cells assessed as reduction in cell viability after 3 hrs by MTT assay", "type": "cell-based"}, "[2]": {"assay": "Absorption property of the compound in N,N-dimethylformamide assessed as absorption coefficient by UV-visible spectrophotometric method", "type": "physicochemical", "in_short": "(§1)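 Electronic absorption spectra recorded by UV-visible spectrophotometry at room temperature. Solvents were chloroform, isopropanol, acetonitrile, DMF, and PBS buffer containing 1% Cremophor EL/1,2-propanediol (10:3, v:v). Chloroform data were referenced to the non-halogenated parent dye.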"}, "HeLa [3]": {"tested_on": "HeLa", "assay": "Induction of reactive oxygen species generation in human HeLa cells incubated for 3 hrs prior to H2DCFDA addition for 20 mins followed by 54 J/cm2 light irradiation by confocal scanning microscopic analysis", "type": "functional, cell-based", "in_short": "(§2)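 HeLa cells were exposed to 0.004, 0.02, 0.10, 0.5 or 2.5 μM for 3 h, washed, and loaded with H2DCFDA 10 μM in PBS for 20 min at 37 °C. After washing, cells in PBS were irradiated with 54 J/cm² (λ > 590 nm) or kept dark. Fluorescence was read by confocal microscopy and by plate reader (ex 485/em 538 nm).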"}, "[4]": {"assay": "Induction of singlet oxygen generation in N,N-dimethylformamide assessed as relative rate of DPBF degradation to MB at 1 uM irradiated with 90 mW/cm2 halogen light", "type": "functional", "in_short": "(§3)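 Singlet oxygen generation measured with 1,3-diphenylisobenzofuran (DPBF) as scavenger. The decrease in DPBF absorbance at 411 nm was monitored over time during light irradiation, and the photodegradation rate was calculated.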"}, "[5]": {"assay": "Drug uptake in human HeLa cells xenografted Balb/c nu/nu mouse spleen at 2 mg/kg, iv measured within 1 hr by fluorescence imaging analysis", "type": "ADME, organism-based", "details": "in vivo", "in_short": "(§4)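 Female Balb/c nu/nu mice bore subcutaneous HeLa tumors (5×10^6 cells, right back) and received 2 mg/kg via tail vein. Living mice were imaged under isoflurane at time points (ex 680/em 720 nm, 1 s exposure). At set times mice were euthanized and heart, liver, spleen, lungs, kidneys and tumor imaged ex vivo; ROI quantified, mean ± SD, n = 3.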"}, "[6]": {"assay": "Drug uptake in Balb/c nu/nu mouse xenografted with human HeLa cells at 2 mg/kg, iv measured up to 3 hrs by fluorescence imaging analysis", "type": "ADME, organism-based", "details": "in vivo", "in_short": "as §4"}, "[7]": {"assay": "Stability of the compound in PBS containing 1% Cremophor EL/1,2-propanediol (10:3, v:v) system assessed as compound degradation under dark condition", "type": "physicochemical", "details": "buffer"}, "HeLa [8]": {"tested_on": "HeLa", "assay": "Induction of reactive oxygen species generation in human HeLa cells at 0.004 to 2.5 uM incubated for 3 hrs under dark condition by confocal scanning microscopic analysis", "type": "cell-based", "details": "dose 0.004-2.5 µM", "in_short": "as §2"}, "[9]": {"assay": "Absorption property of the compound in isopropanol assessed as absorption coefficient by UV-visible spectrophotometric method", "type": "physicochemical", "in_short": "as §1"}, "[10]": {"assay": "Absorption property of the compound in chloroform assessed as hypsochromic shift by measuring maximum absorption wavelength by UV-visible spectrophotometric method", "type": "physicochemical", "in_short": "as §1"}, "HeLa [11]": {"tested_on": "HeLa", "assay": "Induction of apoptosis in human HeLa cells assessed as necrotic cells at 200 nM preincubated for 3 hrs followed by 27 J/cm2 light irradiation and measured after 24 hrs by Annexin-V-FITC/propidium iodide staining based flow cytometry (reference value: 2.8%)", "type": "functional", "in_short": "(§5)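 HeLa cells in six-well plates were exposed to compound for 3 h, irradiated (λ > 590 nm), and incubated 24 h at 37 °C. Cells were then harvested, washed with PBS, and stained with annexin V-FITC/PI for 20 min at room temperature before immediate flow cytometry. Untreated, unirradiated cells served as control.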"}, "HeLa [12]": {"tested_on": "HeLa", "assay": "Induction of apoptosis in human HeLa cells assessed as necrotic cells at 200 nM preincubated for 3 hrs followed by 54 J/cm2 light irradiation and measured after 24 hrs by Annexin-V-FITC/propidium iodide staining based flow cytometry (reference value: 2.8%)", "type": "functional", "in_short": "as §5"}, "HeLa [13]": {"tested_on": "HeLa", "assay": "Induction of apoptosis in human HeLa cells assessed as late apoptotic cells at 40 nM preincubated for 3 hrs followed by 54 J/cm2 light irradiation and measured after 24 hrs by Annexin-V-FITC/propidium iodide staining based flow cytometry (reference value: 5.92%)", "type": "functional", "in_short": "as §5"}, "HeLa [14]": {"tested_on": "HeLa", "assay": "Induction of apoptosis in human HeLa cells assessed as viable cells at 40 nM preincubated for 3 hrs followed by 54 J/cm2 light irradiation and measured after 24 hrs by Annexin-V-FITC/propidium iodide staining based flow cytometry (reference value: 90.74%)", "type": "functional", "details": "light or radiation study, read-out: Activity", "in_short": "as §5"}, "[15]": {"assay": "Drug uptake in lysosomes of human HeLa cells at 5 uM incubated for 2 hrs under dark condition by Lyso tracker green dye based laser confocal microscopic analysis", "type": "ADME, subcellular, Lysosome", "in_short": "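HeLa cells adhered overnight on glass-bottom dishes and were loaded with 5 μM compound in the dark for 2 h. After PBS washes, cells were stained with Mito-Tracker Green FM 250 nM for 30 min, Lyso-Tracker Green 160 nM for 30 min, or ER-Tracker Green 2 μM for 45 min. Confocal imaging: trackers excited at 488 nm, collected 500–560 nm; compound excited at 633 nm, collected 650–740 nm.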"}, "HeLa [16]": {"tested_on": "HeLa", "assay": "Antitumor activity against human HeLa cells xenografted in Balb/c nu/nu mouse assessed as tumor growth inhibition at 2 mg/kg, iv pretreated for 15 mins followed by 54 J/cm2 light irradiation for 10 mins and measured after 24 days", "type": "functional, organism-based", "in_short": "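Female Balb/c nu/nu mice with subcutaneous HeLa tumors (5×10^6 cells) reaching 80–100 mm³ on day 7 were randomized, n = 5 per group. Mice received 2 mg/kg by tail vein, or saline for controls. After 15 min the tumor was irradiated once with 54 J/cm² (75 W halogen lamp, >590 nm filter, 90 mW/cm², 10 min), unanaesthetized. Calipers every other day; V = 0.5×L×W²; body weight tracked.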"}, "[17]": {"assay": "Absorption property of the compound in PBS containing 1% Cremophor EL/1,2-propanediol (10:3, v:v) system assessed as absorption coefficient by UV-visible spectrophotometric method", "type": "physicochemical", "details": "buffer", "in_short": "as §1"}, "[18]": {"assay": "Absorption property of the compound in chloroform assessed as absorption coefficient by UV-visible spectrophotometric method", "type": "physicochemical", "in_short": "as §1"}, "[19]": {"assay": "Induction of singlet oxygen generation in isopropanol assessed as relative rate of DPBF degradation to MB at 1 uM irradiated with 90 mW/cm2 halogen light", "type": "functional", "in_short": "as §3"}, "HeLa [20]": {"tested_on": "HeLa", "assay": "Induction of apoptosis in human HeLa cells assessed as viable cells at 200 nM preincubated for 3 hrs followed by 54 J/cm2 light irradiation and measured after 24 hrs by Annexin-V-FITC/propidium iodide staining based flow cytometry (reference value: 90.74%)", "type": "functional", "details": "light or radiation study, read-out: Activity", "in_short": "as §5"}, "[21]": {"assay": "Emission property of the compound in chloroform assessed as maximum emission wavelength by fluorescence spectrophotometric method", "type": "physicochemical", "in_short": "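Fluorescence spectrum recorded in chloroform by fluorescence spectrophotometer at room temperature.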"}, "HeLa [22]": {"tested_on": "HeLa", "assay": "Induction of reactive oxygen species generation in human HeLa cells at 2.5 uM incubated for 3 hrs prior to H2DCFDA addition for 20 mins followed by 54 J/cm2 light irradiation by microplate reader analysis relative to dark treated cells", "type": "functional", "in_short": "as §2"}, "HeLa [23]": {"tested_on": "HeLa", "assay": "Induction of apoptosis in human HeLa cells assessed as late apoptotic cells at 200 nM preincubated for 3 hrs followed by 54 J/cm2 light irradiation and measured after 24 hrs by Annexin-V-FITC/propidium iodide staining based flow cytometry (reference value: 5.92%)", "type": "functional", "in_short": "as §5"}, "[24]": {"assay": "Photostability of the compound in acetonitrile assessed as compound degradation irradiated with 90 mW/cm2 light", "type": "physicochemical"}}, "note": "The source made the active and inactive calls. No cut-off for these calls is given here.", "data": [{"smiles": "COc1ccc(C2=[N+]3C(=Nc4c(-c5ccccc5)cc(-c5ccc(OC)cc5)n4[B-]3(F)F)C(c3ccccc3)=C2I)cc1", "values": [{"measurement": "IC50 at 3 h", "setting": "[1]", "value": "> 50", "unit": "µM"}, {"measurement": "Activity", "setting": "[2]", "value": 59300, "unit": "M⁻¹ cm⁻¹"}, {"measurement": "Activity", "setting": "HeLa [3]", "value": "Dose-dependent effect"}, {"measurement": "fold change (FC)", "setting": "[4]", "value": 1.3}, {"measurement": "Drug uptake", "setting": "[5]", "value": "Active"}, {"measurement": "Drug uptake", "setting": "[6]", "value": "Active"}, {"measurement": "Stabilty", "setting": "[7]", "value": "Unstable"}, {"measurement": "Activity", "setting": "HeLa [8]", "value": "Non-Toxic"}, {"measurement": "Activity", "setting": "[9]", "value": 59300, "unit": "M⁻¹ cm⁻¹"}, {"measurement": "Activity", "setting": "[10]", "value": 678, "unit": "nm"}, {"measurement": "Activity", "setting": "HeLa [11]", "value": 21.64, "unit": "%"}, {"measurement": "Activity", "setting": "HeLa [12]", "value": 2.22, "unit": "%"}, {"measurement": "Activity", "setting": "HeLa [13]", "value": 10.31, "unit": "%"}, {"measurement": "viability at 0.04 µM", "setting": "HeLa [14]", "value": 77.3, "unit": "%"}, {"measurement": "Drug uptake", "setting": "[15]", "value": "Active"}, {"measurement": "TGI", "setting": "HeLa [16]", "value": "Active"}, {"measurement": "Activity", "setting": "[17]", "value": 34000, "unit": "M⁻¹ cm⁻¹"}, {"measurement": "Activity", "setting": "[18]", "value": 97000, "unit": "M⁻¹ cm⁻¹"}, {"measurement": "fold change (FC)", "setting": "[19]", "value": 7.3}, {"measurement": "viability at 0.2 µM", "setting": "HeLa [20]", "value": 8.15, "unit": "%"}, {"measurement": "Activity", "setting": "[21]", "value": 721, "unit": "nm"}, {"measurement": "fold change (FC)", "setting": "HeLa [22]", "value": 77}, {"measurement": "Activity", "setting": "HeLa [23]", "value": 8.6, "unit": "%"}, {"measurement": "Stabilty", "setting": "[24]", "value": "Stable"}]}]}
